Assay results reported in ChEMBL document CHEMBL3045648, “Proapoptotic effects of novel pentabromobenzylisothioureas in human leukemia cell lines” (2012).
Active and inactive are the calls of the source. No cut-off for these calls is given here.

How the values were obtained:
HL-60 [1] = assay: Induction of apoptosis in Homo sapiens (human) HL60 cells assessed as mitochondrial membrane depolarization at 5 uM after 48 hr by JC-1 staining based flow cytometric analysis (reference value: 7.7 +/- 2.4%); type: functional
K562 [2] = assay: Induction of apoptosis in Homo sapiens (human) K562 cells from 24 to 48 hr by annexinV/PI-staining based flow cytometric analysis; type: functional, cell-based
Procedure, shortened: (§1)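 Cells seeded at 2.5 × 10^5 cells/ml in RPMI-1640/10% FBS, treated 24 or 48 h, DMSO solvent controls. Rinsed twice in cold PBS and resuspended at 2 × 10^6 cells/ml in binding buffer. Labelled with annexin V-FITC and PI for 15 min at room temperature in the dark. Flow cytometry within 1 h; mean ± SD, n ≥ 4.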

K562 [3] = assay: Induction of cell cycle arrest in Homo sapiens (human) K562 cells assessed as accumulation of G1 phase cells after 48 hr by PI-staining based flow cytometric analysis; type: functional
Procedure, shortened: (§2)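 Cells treated 48 h with DMSO solvent controls, washed in cold PBS and fixed in 70% ethanol at −20°C for at least 24 h. Stained 30 min in the dark at room temperature with 50 μg/ml PI and 100 μg/ml RNase in PBS/0.1% Triton X-100. DNA content measured by flow cytometry and phase percentages modelled; mean ± SD, n ≥ 4.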

K562 [4] = assay: Induction of apoptosis in Homo sapiens (human) K562 cells assessed as mitochondrial membrane depolarization at 10 uM after 48 hr by JC-1 staining based flow cytometric analysis (reference value: 6.1 +/- 0.9%); type: functional
K562 [5] = assay: Induction of apoptosis in Homo sapiens (human) K562 cells at 10 to 20 uM by annexinV/PI-staining based flow cytometric analysis; type: functional, cell-based; details: TDE = time-dependent effect; procedure, shortened: as §1
HL-60 [6] = assay: Induction of cell cycle arrest in Homo sapiens (human) HL60 cells assessed as cells accumulation of G1/S phase cells after 48 hr by PI-staining based flow cytometric analysis; type: functional; procedure, shortened: as §2
HL-60 [7] = assay: Induction of cell cycle arrest in Homo sapiens (human) HL60 cells assessed as accumulation of G1 phase cells after 48 hr by PI-staining based flow cytometric analysis; type: functional; procedure, shortened: as §2
K562 [8] = assay: Induction of cell cycle arrest in Homo sapiens (human) K562 cells assessed as decrease in G2/M phase cells after 48 hr by PI-staining based flow cytometric analysis; type: functional; procedure, shortened: as §2
HL-60 [9] = assay: Induction of cell cycle arrest in Homo sapiens (human) HL60 cells assessed as decrease in G2/M phase cells after 48 hr by PI-staining based flow cytometric analysis; type: functional; procedure, shortened: as §2
HL-60 [10] = assay: Induction of apoptosis in Homo sapiens (human) HL60 cells at 5 to 8 uM by annexinV/PI-staining based flow cytometric analysis; type: functional, cell-based; details: TDE = time-dependent effect; procedure, shortened: as §1
K562 [11] = assay: Induction of cell cycle arrest in Homo sapiens (human) K562 cells assessed as cells accumulation of G1/S phase cells after 48 hr by PI-staining based flow cytometric analysis; type: functional; procedure, shortened: as §2
HL-60 [12] = assay: Induction of apoptosis in Homo sapiens (human) HL60 cells from 24 to 48 hr by annexinV/PI-staining based flow cytometric analysis; type: functional, cell-based; procedure, shortened: as §1
K562 [13] = assay: Induction of apoptosis in Homo sapiens (human) K562 cells assessed as PARP cleavage at 10 uM after 48 hr by FITC conjugated antiPARP-staining based flow cytometric analysis; type: functional, cell-based
Procedure, shortened: (§3)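 Cells in RPMI-1640 with 10% heat-inactivated FBS, seeded at 2.5 × 10^5 cells/ml and treated from DMSO solution. Controls got the same solvent volume. Harvested 48 h post-treatment and washed twice in PBS. Stained with FITC anti-PARP antibody specific for the 85 kDa cleaved fragment. Flow cytometry reported fluorescence intensity, with negative (M1) and positive (M2) gates.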

K562 [14] = assay: Induction of cell cycle arrest in Homo sapiens (human) K562 cells assessed as G1 phase cells at 20 uM after 48 hr by PI-staining based flow cytometric analysis (reference value: 37.6 +/- 3.2 %); type: functional; procedure, shortened: as §2
K562 [15] = assay: Induction of cell cycle arrest in Homo sapiens (human) K562 cells assessed as S phase cells at 20 uM after 48 hr by PI-staining based flow cytometric analysis (reference value: 43.3 +/- 3.4%); type: functional; procedure, shortened: as §2
K562 [16] = assay: Induction of cell cycle arrest in Homo sapiens (human) K562 cells assessed as S phase cells at 10 uM after 48 hr by PI-staining based flow cytometric analysis (reference value: 43.3 +/- 3.4%); type: functional; procedure, shortened: as §2
K562 [17] = assay: Induction of cell cycle arrest in Homo sapiens (human) K562 cells assessed as G1 phase cells at 10 uM after 48 hr by PI-staining based flow cytometric analysis (reference value: 37.6 +/- 3.2 %); type: functional; procedure, shortened: as §2
K562 [18] = assay: Induction of cell cycle arrest in Homo sapiens (human) K562 cells assessed as G2/M phase cells at 10 uM after 48 hr by PI-staining based flow cytometric analysis (reference value: 19.1 +/- 3.9%); type: functional; procedure, shortened: as §2
HL-60 [19] = assay: Induction of apoptosis in Homo sapiens (human) HL60 cells assessed as PARP cleavage at 8 uM after 48 hr by FITC conjugated antiPARP-staining based flow cytometric analysis; type: functional, cell-based; procedure, shortened: as §3
HL-60 [20] = assay: Induction of apoptosis in Homo sapiens (human) HL60 cells assessed as apoptotic nuclei at 8 uM after 48 hr by DAPI/sulforhodamine 101-stainihng based fluorescence micrscopic analysis; type: functional, cell-based
Procedure, shortened: (§4)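 Exponentially growing cells seeded at 2.5 × 10^5 cells/ml, exposed 48 h, DMSO solvent controls. Washed in cold PBS and fixed in 70% ethanol at −20°C for at least 24 h. Stained with 1.0 μg/ml DAPI plus 20 μg/ml sulforhodamine 101. Nuclear morphology scored by fluorescence microscopy.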

HL-60 [21] = assay: Induction of apoptosis in Homo sapiens (human) HL60 cells assessed as concentrated chromatin at 8 uM after 48 hr by DAPI/sulforhodamine 101-stainihng based fluorescence micrscopic analysis; type: functional, cell-based; procedure, shortened: as §4
K562 [22] = assay: Induction of cell cycle arrest in Homo sapiens (human) K562 cells assessed as G2/M phase cells at 20 uM after 48 hr by PI-staining based flow cytometric analysis (reference value: 19.1 +/- 3.9%); type: functional; procedure, shortened: as §2

Compound	Activity (HL-60 [1]) [%]	Activity (K562 [2])	Activity (K562 [3])	Activity (K562 [4]) [%]	Activity (K562 [5])	Activity (HL-60 [6])	Activity (HL-60 [7])	Activity (K562 [8])	Activity (HL-60 [9])	Activity (HL-60 [10])	Activity (K562 [11])	Activity (HL-60 [12])	other results
Br.CCNC(=N)SCc1c(Br)c(Br)c(Br)c(Br)c1Br	30.1	Dose-dependent effect	Dose-dependent effect	62.2	tde	Dose-dependent effect	Dose-dependent effect	Dose-dependent effect	Dose-dependent effect	tde	Dose-dependent effect	Dose-dependent effect	
Br.CNC(=N)SCc1c(Br)c(Br)c(Br)c(Br)c1Br	24.4	Dose-dependent effect	Dose-dependent effect	81.8	tde	Dose-dependent effect	Dose-dependent effect	Dose-dependent effect	Dose-dependent effect	tde	Dose-dependent effect	Dose-dependent effect	Activity (K562 [13]): Active
Br.C=CCNC(=N)SCc1c(Br)c(Br)c(Br)c(Br)c1Br	12.8	Dose-dependent effect	Dose-dependent effect	60	tde	Dose-dependent effect	Dose-dependent effect	Dose-dependent effect	Dose-dependent effect	tde	Dose-dependent effect	Dose-dependent effect	
Br.N=C(N)SCc1c(Br)c(Br)c(Br)c(Br)c1Br	21.9	Dose-dependent effect	Dose-dependent effect	63.8	tde	Dose-dependent effect	Dose-dependent effect	Dose-dependent effect	Dose-dependent effect	tde	Dose-dependent effect	Dose-dependent effect	
Br.C/N=C(/NC)SCc1c(Br)c(Br)c(Br)c(Br)c1Br	93.1	Dose-dependent effect	Dose-dependent effect	77.7	tde	Dose-dependent effect	Dose-dependent effect	Dose-dependent effect	Dose-dependent effect	tde	Dose-dependent effect	Dose-dependent effect	Activity (K562 [14]): 55%; Activity (K562 [15]): 42.5%; Activity (K562 [16]): 35.5%; Activity (K562 [17]): 55.5%; Activity (K562 [18]): 9%; Activity (HL-60 [19]): Active; Activity (HL-60 [20]): Active; Activity (HL-60 [21]): Active; Activity (K562 [22]): 2.5%
